Data on eight compounds can be found in ChEMBL document CHEMBL1124255, “7-substituted 5-amino-1-cyclopropyl-6,8-difluoro-1,4-dihydro-4-oxo-3- quinolinecarboxylic acids: synthesis and biological activity of a new class of quinolone antibacterials” (J Med Chem, 1988).

For assay [1], the system named is Escherichia coli. As to the kind of experiment: Median protective dose against Escherichia coli, determined in acute, lethal systemic infection in female charles river CD-1 mice (sc). It counts as functional. Conditions: read-out: PD50. In short, it runs like this:
(§1)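 Female Charles River CD-1 mice (18-22 g) were challenged intraperitoneally with about 100 median lethal doses in 0.5 mL 5% hog gastric mucin. Single compound doses in a twofold rising series were given in 0.5 mL at the time of challenge: sc as aqueous solution, po by gavage in 5% gum acacia. Groups of eight mice were used per dose. PD50 was estimated from survival percentages by log probit.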

For assay [2], the system named is Escherichia coli. Briefly: Antibacterial activity against Escherichia coli H560. It is filed as functional. An outline of the steps: (§2)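 Minimum inhibitory concentration measured by standard microtitration, run as part of a panel of 11 bacterial organisms.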
Assay [3] concerns Streptococcus pyogenes. Briefly: Antibacterial activity against Streptococcus pyogenes C203. It counts as functional. An outline of the steps:
as §2

The test system of assay [4] is Klebsiella pneumoniae. As to the kind of experiment: Antibacterial activity against Klebsiella pneumoniae MGH-2. It is filed as functional. An outline of the steps:
as §2

Assay [5] relates to Enterococcus faecalis. Briefly: Antibacterial activity against Streptococcus faecalis MGH-2. It is filed as functional. In short, it runs like this: as §2
For assay [6], the system named is Staphylococcus aureus. As to the kind of experiment: Antibacterial activity against Staphylococcus aureus H-228. It is filed as functional. An outline of the steps: as §2
Assay [7] relates to Pseudomonas aeruginosa. Briefly: Antibacterial activity against Pseudomonas aeruginosa UI-18. It counts as functional. An outline of the steps:
as §2

The subject of assay [8] is Staphylococcus aureus. As to the kind of experiment: Antibacterial activity against Staphylococcus aureus UC76. It is filed as functional. In short, it runs like this: as §2
In assay [9] the test system is Escherichia coli. Briefly: Median protective dose against Escherichia coli, determined in acute, lethal systemic infection in female charles river CD-1 mice (po). Conditions: for ED50: Escherichia coli, po, read-out: PD50. It is filed as functional. Also on record: PD50: unit not given here. An outline of the steps: as §1
Assay [10] concerns Streptococcus pneumoniae. As to the kind of experiment: Antibacterial activity against Streptococcus pneumoniae SV-1. It is filed as functional. An outline of the steps: as §2
The test system of assay [11] is Providencia rettgeri. As to the kind of experiment: Antibacterial activity against Providencia rettgeri M1771. It counts as functional. An outline of the steps: as §2
The target of assay [12] is DNA gyrase (Escherichia coli, UniProt P0AES4+P0AES6). Briefly: 50% inhibitory concentration against DNA-gyrase. It counts as protein-complex assay.
Assay [13] has as its system Enterobacter cloacae. Briefly: Antibacterial activity against Enterobacter cloacae MA2646. It is filed as functional.
Assay [14] deals with Escherichia coli. As to the kind of experiment: Antibacterial activity against Escherichia coli Vogel. It counts as functional. An outline of the steps:
as §2

≈ marks a conversion by molar mass, not a printed value.

On to `O=C(O)c1cn(C2CC2)c2cc(N3CCNCC3)c(F)cc2c1=O` [CIPROFLOXACIN], for which the ED50 in assay [1] is 0.3 mg/kg; in assay [9] it was 1.2 mg/kg. For the same compound, the MIC (usually the lowest concentration found to suppress growth) in assay [2] amounted to 0.025 µg/mL (≈ 0.0754 µM); in [3] it was 0.8 µg/mL (≈ 2.41 µM); in assay [4], 0.1 µg/mL (≈ 0.302 µM); in [5] it was 0.8 µg/mL (≈ 2.41 µM); in assay [6], 3.1 µg/mL (≈ 9.36 µM); in assay [7], 0.4 µg/mL (≈ 1.21 µM). Also, the minimal inhibitory concentration (MIC) in assay [8] turned out to be 0.2 µg/mL (≈ 0.604 µM); in assay [10] it was 1.6 µg/mL (≈ 4.83 µM); in [11], 0.1 µg/mL (≈ 0.302 µM).
Take `CNCC1CCN(c2c(F)c(N)c3c(=O)c(C(=O)O)cn(C4CC4)c3c2F)C1` (stereo not given): in [12], the IC50 – broadly, the concentration that gives 50% inhibition – is 7.65 µM. Moreover, the values for the ED50 in assay [1] and in [9] were 0.8 mg/kg and 7.5 mg/kg, respectively. Besides, the MIC came out at 0.003 µg/mL (≈ 0.00765 µM) in assay [2]; 0.003 µg/mL (≈ 0.00765 µM) in [3]; 0.05 µg/mL (≈ 0.127 µM) in assay [4]; 0.05 µg/mL (≈ 0.127 µM) in [13]; 0.025 µg/mL (≈ 0.0637 µM) in assay [5]; 0.013 µg/mL (≈ 0.0331 µM) in assay [6]. In addition, the MIC in assay [7] was 0.4 µg/mL (≈ 1.02 µM); in assay [8], 0.006 µg/mL (≈ 0.0153 µM); in assay [10] it was 0.003 µg/mL (≈ 0.00765 µM); in assay [14], 0.025 µg/mL (≈ 0.0637 µM); in assay [11], 0.2 µg/mL (≈ 0.51 µM).
Take `Nc1c(F)c(N2CCC(N)C2)c(F)c2c1c(=O)c(C(=O)O)cn2C1CC1` (stereo not given): half-maximal inhibition in assay [12] (IC50) required 7.14 µM. Besides, the results for the ED50 in assay [1] and in assay [9] were 0.4 mg/kg and 1.6 mg/kg, respectively. Further, the minimum inhibitory concentration (MIC) was determined as 0.003 µg/mL (≈ 0.00823 µM) in [2]; 0.025 µg/mL (≈ 0.0686 µM) in [3]; 0.006 µg/mL (≈ 0.0165 µM) in assay [4]; 0.006 µg/mL (≈ 0.0165 µM) in assay [13]; 0.025 µg/mL (≈ 0.0686 µM) in assay [5]; 0.013 µg/mL (≈ 0.0357 µM) in [6]. The MIC in assay [7] stood at 0.05 µg/mL (≈ 0.137 µM); in [8] it was 0.006 µg/mL (≈ 0.0165 µM); in [10], 0.006 µg/mL (≈ 0.0165 µM); in [14], 0.006 µg/mL (≈ 0.0165 µM); in assay [11] it was 0.025 µg/mL (≈ 0.0686 µM).
For the compound `CCNCC1CCN(c2c(F)c(NC(C)=O)c3c(=O)c(C(=O)O)cn(C4CC4)c3c2F)C1` (stereo not given), the IC50 in assay [12] is over 223 µM. In addition, the MIC is 12.5 µg/mL (≈ 27.9 µM) in [2]; 12.5 µg/mL (≈ 27.9 µM) in assay [3]; over 25 µg/mL in assay [4]; over 25 µg/mL in assay [13]; 12.5 µg/mL (≈ 27.9 µM) in [5]; 12.5 µg/mL (≈ 27.9 µM) in assay [6]. For the same compound, the minimal inhibitory concentration (MIC) is over 25 µg/mL in assay [7]; 3.1 µg/mL (≈ 6.91 µM) in [8]; 6.3 µg/mL (≈ 14 µM) in assay [10]; over 25 µg/mL in assay [14]; over 25 µg/mL in assay [11].
Compound `O=C(O)c1cn(C2CC2)c2c(F)c(N3CCNCC3)c(F)cc2c1=O` had an IC50 in assay [12] of 8.02 µM. Also, the ED50 in assay [1] was 0.3 mg/kg. Also, the minimum inhibitory concentration (MIC) in assay [2] stood at 0.025 µg/mL (≈ 0.0716 µM); in assay [3], 0.8 µg/mL (≈ 2.29 µM); in [4], 0.05 µg/mL (≈ 0.143 µM); in assay [13], 0.05 µg/mL (≈ 0.143 µM); in [5], 0.4 µg/mL (≈ 1.15 µM); in [6], 0.4 µg/mL (≈ 1.15 µM). Also, the MIC in assay [7] is 0.2 µg/mL (≈ 0.573 µM); in assay [8] it was 0.1 µg/mL (≈ 0.286 µM); in assay [10], 0.8 µg/mL (≈ 2.29 µM); in [14], 0.1 µg/mL (≈ 0.286 µM); in assay [11], 0.1 µg/mL (≈ 0.286 µM). The same compound came in with a PD50 in assay [9] of 0.45.
Consider `CCNCC1CCN(c2c(F)c(NC)c3c(=O)c(C(=O)O)cn(C4CC4)c3c2F)C1` (stereo not given), for which, in assay [12], 32.8 µM corresponded to half-maximal inhibition (IC50). The values for the ED50 in assay [1] and in assay [9] were 5 mg/kg and 11 mg/kg, respectively. The MIC in [2] turned out to be 0.05 µg/mL (≈ 0.119 µM); in [3] it was 0.1 µg/mL (≈ 0.238 µM); in assay [4], 0.4 µg/mL (≈ 0.951 µM); in [13], 0.4 µg/mL (≈ 0.951 µM); in [5], 0.1 µg/mL (≈ 0.238 µM); in [6], 0.025 µg/mL (≈ 0.0595 µM). Besides, the minimal inhibitory concentration (MIC) in assay [7] was determined as 3.1 µg/mL (≈ 7.37 µM); in assay [8] it was 0.025 µg/mL (≈ 0.0595 µM); in assay [10] it was 0.025 µg/mL (≈ 0.0595 µM); in assay [14], 0.2 µg/mL (≈ 0.476 µM); in assay [11] it was 1.6 µg/mL (≈ 3.81 µM).
In assay [12], `CN1CCN(c2c(F)c(N(C)C)c3c(=O)c(C(=O)O)cn(C4CC4)c3c2F)CC1` showed an IC50 of over 492 µM. Further, the MIC in assay [2], in assay [3], in [4], in [13], in assay [5] and in assay [6] was over 25 µg/mL throughout. For the same compound, the MIC in [7], in assay [8], in assay [10], in [14] and in assay [11] was over 25 µg/mL throughout.
In [12], `Nc1c(F)c(N2CCNCC2)c(F)c2c1c(=O)c(C(=O)O)cn2C1CC1` showed an IC50 of 7.68 µM. Also, the ED50 worked out at 0.2 mg/kg in assay [1] and 0.8 mg/kg in assay [9]. For the same compound, the MIC in [2] was found to be 0.003 µg/mL (≈ 0.00823 µM); in [3], 0.2 µg/mL (≈ 0.549 µM); in [4], 0.025 µg/mL (≈ 0.0686 µM); in assay [13], 0.013 µg/mL (≈ 0.0357 µM); in assay [5], 0.05 µg/mL (≈ 0.137 µM); in assay [6], 0.05 µg/mL (≈ 0.137 µM). Moreover, the MIC in assay [7] worked out at 0.025 µg/mL (≈ 0.0686 µM); in [8] it was 0.013 µg/mL (≈ 0.0357 µM); in assay [10] it was 0.05 µg/mL (≈ 0.137 µM); in assay [14], 0.013 µg/mL (≈ 0.0357 µM); in assay [11], 0.05 µg/mL (≈ 0.137 µM).
